Rows were chosen to be rich in hits. Some 2.1% of all compounds tested hit in one or more screens of this group.
FXIIa inh: human FXIIa protease inhibitors, primary screen, biochemical, 1536-well; 0.3% of 220,000 active; AID 800, 2007; Coagulation factor XII (Homo sapiens), P00748; purified FXIIa, Boc-QGR-AMC fluorogenic substrate, 2 h; inhibition, % at 5 µM; in the data active means inhibition above about 40%
EP2 modulator: EP2 receptor modulators, cAMP readout, primary screen, cell-based, HTRF cAMP, PGE2 stimulation; Prostaglandin E2 receptor EP2 subtype (Homo sapiens), P43116; EP2-expressing cells, cAMP HTRF FRET, PGE2 co-stimulation; induction, % at 25 µM; 0.83% of 260,000 active; AID 940, 2007;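 active means compounds whose cAMP rise, as percent of the full-agonist control response, exceeds 60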;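 further: rat C6 glioma line stably carrying human EP2 under a CMV promoter; the protocol text gives 20 µM as final concentration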
hK5 inh: human KLK5 protease inhibitors, primary screen, biochemical, 1536-well; Kallikrein-5 (Homo sapiens), Q9Y337; recombinant hK5, fluorogenic AMC substrate cleavage; inhibition, % at 5 µM; 0.59% of 210,000 active;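 active means inhibition of 40% or more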
FXIa inh: human FXIa protease inhibitors, primary screen, biochemical, 1536-well | inhibition, % at 5 µM | Coagulation factor XI (Homo sapiens), P03951 | purified FXIa, Boc-Glu-Ala-Arg-AMC fluorogenic substrate | AID 798, 2007 | 0.14% of 220,000 active;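 active means inhibition of at least 40%; inactive means inhibition below 40%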;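 further: fluorescence of freed AMC excited at 355 nm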
Target sequence (P03951 19-387 limits assumed): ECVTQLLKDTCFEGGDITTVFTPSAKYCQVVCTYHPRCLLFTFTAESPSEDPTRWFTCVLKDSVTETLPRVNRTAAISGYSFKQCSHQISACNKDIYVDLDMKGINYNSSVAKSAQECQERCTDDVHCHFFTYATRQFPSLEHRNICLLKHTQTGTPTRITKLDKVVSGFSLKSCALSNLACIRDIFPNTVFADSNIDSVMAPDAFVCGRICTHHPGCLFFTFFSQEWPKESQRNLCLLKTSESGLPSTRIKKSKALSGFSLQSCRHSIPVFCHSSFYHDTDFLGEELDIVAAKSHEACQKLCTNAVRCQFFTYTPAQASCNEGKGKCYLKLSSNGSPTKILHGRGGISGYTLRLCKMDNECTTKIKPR
Target sequence (P03951 388-625 limits assumed): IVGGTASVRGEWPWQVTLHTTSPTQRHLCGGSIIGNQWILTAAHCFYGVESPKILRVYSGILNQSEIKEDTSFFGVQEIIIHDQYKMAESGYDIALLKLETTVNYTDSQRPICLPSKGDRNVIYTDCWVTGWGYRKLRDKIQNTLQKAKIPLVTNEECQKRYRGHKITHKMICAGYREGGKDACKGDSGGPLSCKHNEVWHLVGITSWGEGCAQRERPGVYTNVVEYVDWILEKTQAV
Thrombin inh: human alpha-thrombin inhibitors, primary screen, counter-screen for coagulation protease inhibitor project, biochemical, 1536-well, fluorogenic AMC substrate | inhibition, % at 5 µM | AID 1046, 2008 | Prothrombin (Homo sapiens), P00734 | 0.26% of 220,000 active | Boc-VPR-AMC fluorogenic substrate cleavage;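 active means inhibition at or above 40%; inactive means inhibition below 40%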
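Test system: human alpha-thrombin protein / Dosing: one concentration per compound, 5 µM, with 0.2% DMSO / Medium: pH 7.5 Tris-saline with Tween 20 / Benchmarks: no-compound enzyme wells and no-enzyme blanks / Read-out basis: percent inhibition of thrombin substrate cleavage / Timing: reaction at room temperature / Measured by: fluorescence, ex 355 nm, em 460 nm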
EP2 antag: human EP2 receptor antagonists, primary screen, TR-FRET cAMP, C6 glioma cells; Prostaglandin E2 receptor EP2 subtype (Homo sapiens), P43116; C6 glioma cells expressing human EP2; cells stimulated with saturating PGE2; inhibition, % at 25 µM; 0.52% of 260,000 active; AID 1422, 2008;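 active means percent inhibition above 40 after rounding to a whole number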;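 further: rat C6 glioma host cells with rolipram phosphodiesterase inhibitor present; the protocol text gives 20 µM as final concentration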
Numbers stand for hits; . = inactive; / = not tested or not shown; ! = not active in a repeat.

SMILES	FXIIa inh	EP2 modulator	hK5 inh	FXIa inh	Thrombin inh	EP2 antag
CCc1nc(SCC(=O)Nc2nccs2)c2ccccc2n1	/	.	/	/	/	.
CCOC(=O)c1sc(NC(=O)CSC(=S)N2CCN(C)CC2)nc1C	.	.	.	44	.	.
O=C(NCc1ccc2c(c1)OCO2)C12CN(Cc3ccccc3)CC1C(c1cccc([N+](=O)[O-])c1)=NO2 (stereo not given)	.	.	.	.	.	.
Cn1c2ccccc2c(=O)c2c(=O)n(Cc3ccco3)c(-c3ccc(C(C)(C)C)cc3)nc21	.	65	.	.	.	.
Cc1ccccc1NC(=O)c1cccc2nc3ccccc3nc12	44	.	.	.	.	/
COc1ccc(C(=O)Nc2cccc(S(C)(=O)=O)c2)cc1OC	.	.	43	.	.	.
Cc1cc2cc(CN(Cc3ccco3)Cc3nnnn3C3CCCCC3)c(=O)[nH]c2cc1C	/	.	/	/	/	.
NC(N)=N/N=C/c1ccc(OCc2ccccc2)cc1	.	.	.	.	.	.
Nc1c(C(=O)O)ccc2c1C(=O)c1ccccc1C2=O	.	.	.	.	.	.
Cc1cc2c(cc3c(=O)n(CC(=O)NCc4ccncc4)nc(C)n32)o1	/	.	/	/	/	.
CCOC(=O)CCCNC(=O)CCNC(=O)c1ccc(OCC(C)C)cc1	.	.	.	.	.	.
COCCn1c(SCC(=O)Nc2sc(C)c(C)c2C#N)nnc1-c1ccc(OC)cc1	.	.	128.1	.	.	.
CCOc1cc(/C=C2\C(=O)NC(=O)N(c3cccc(Br)c3)C2=O)ccc1O	/	.	/	/	/	98
O=C(Nc1cc(=O)[nH]c2ncnn12)c1ccco1	42	.	57	.	.	.
Cc1ccsc1/C=N/NC(=O)c1ccc2c(c1)OCCO2	46	.	.	.	.	.
COc1ccc2cc(CN(CCO)C(=S)NCc3ccco3)c(=O)[nH]c2c1	/	.	/	/	/	.
Cc1nn(-c2ccc(Br)cc2)c2c1C(c1ccccc1Cl)C(C#N)=C(N)O2 (stereo not given)	/	.	/	/	/	.
O=C(c1ccccn1)N1C2CCC1CC(c1ccc(F)cc1)C2 (stereo not given)	/	.	/	/	/	/
COc1ccc2c(c1)c(/C=N/Nc1nc3ccccc3[nH]1)c(C)n2C	.	.	.	.	.	49
Cc1ccc(S(=O)(=O)NN2C(=O)/C(=C/c3cccs3)SC2=S)cc1	.	.	.	.	.	.
CC(Sc1nnc(-c2ccco2)o1)C(=O)NCCC1=CCCCC1 (stereo not given)	.	.	47.4	.	/	.
COC(=O)c1cccc(NC(=O)CSc2ncn[nH]2)c1	54.3	.	.	44.3	.	.
COc1ccc(/C=N/n2c(=S)n(C)c3ccccc32)cc1OC	.	.	.	.	.	.
O=S(=O)(NCC1CCCO1)c1ccc(S(=O)(=O)N(Cc2cccs2)C2CC2)cc1 (stereo not given)	/	.	/	/	/	.
CCCc1nc(NC2CCCCC2)c(C#N)c2c1COC(C)(C)C2	.	.	.	.	.	.
SMILES	FXIIa inh	EP2 modulator	hK5 inh	FXIa inh	Thrombin inh	EP2 antag
O=C(CSC1CCCCC1)Nc1nccs1	.	.	54	.	104	/
COc1ccccc1/C=C1\C(=O)NC(=O)N(c2ccc3c(c2)OCO3)C1=O	/	.	/	/	/	.
COc1ccc(NC(=O)CSc2nnc3c(C)cc4cc5c(cc4n23)OCO5)cc1	/	.	/	/	/	.
CC(=O)NC(=S)Nc1cc(C(F)(F)F)ccc1N1CCOCC1	.	.	.	.	.	.
CCOC(=O)c1sc(NC(=O)CCCCCN2C(=O)c3cccc4cccc(c34)C2=O)nc1C	.	.	.	.	.	.
CCc1nc(N(CC)CC)c2oc3ccccc3c2n1	.	61.4	.	.	.	.
COC1CCCC(C(=O)Nc2ccc(-c3cn4c(C)c(C)nnc4n3)cc2C)C1 (stereo not given)	/	.	/	/	/	/
Cc1nn(C)c(C)c1S(=O)(=O)N(CC(=O)Nc1ccc2c(c1)OCO2)c1ccc(C(C)C)cc1	.	.	.	.	.	.
O=C(COc1cc(Cl)c(Cl)cc1Cl)N1CCN(c2ccccn2)CC1	.	.	.	.	53.9	.
CSc1nc(-c2ccccc2)nc2c1COC(C)(C)C2	.	64.5	.	.	.	.
O=C(NCc1ccc(C(F)(F)F)cc1)C12CN(Cc3ccccc3)CC1C(c1cccc([N+](=O)[O-])c1)=NO2 (stereo not given)	.	.	42.1	.	.	.
COc1ccc2c(c1)Cc1cc(N=[N+]([O-])c3ccc4c(c3)Cc3cc(OC)ccc3-4)ccc1-2	/	.	/	/	/	114
Cc1cc(Sc2ccccc2)n2nnnc2n1	/	.	/	/	/	.
COc1cccc(C2N(c3ccccc3)CCN2c2ccccc2)c1OC	.	64.3	.	.	.	.
CC1CCN(c2nc3c(c(=O)n(C)c(=O)n3C)n2CCSc2nc3ccccc3s2)CC1	.	61	.	.	.	.
O=C(O)c1ccccc1-c1ccccc1C(=O)c1ccccc1	/	.	/	/	/	.
CSCCC(NS(=O)(=O)c1ccc(C)cc1)C(=O)NC1CCCCC1 (stereo not given)	.	.	.	.	.	.
COc1ccc2oc(=O)c(-c3nnc(-c4cc(OC)c(OC)c(OC)c4)o3)cc2c1	/	.	/	/	/	.
COC(=O)c1cn(C(=O)/C=C/c2ccc(OC)c(OC)c2)c2ccccc12	.	.	.	.	.	42.6
N#CC(Cc1ccncc1)C(=O)Nc1ccc(Br)cc1 (stereo not given)	/	.	/	/	/	.
Cc1ccc(NC(=O)Nc2ccccc2C(=O)NCc2ccccc2)cc1	.	.	.	.	.	.
COc1cc2cc(CN(CCCO)C(=S)Nc3ccc(F)cc3)c(=O)[nH]c2cc1OC	/	.	/	/	/	.
COc1ccc2[nH]c(=O)c(CN(Cc3ccco3)C(=S)Nc3ccc(C)cc3)cc2c1	/	.	/	/	/	.
COc1ccc2nc(NC(=O)CSc3nnc4c(C)cc5ccccc5n34)sc2c1	/	.	/	/	/	.
O=C(CN1C(=O)c2ccccc2C1=O)c1ccccc1	.	.	.	.	.	.
Cc1cc(-c2cnc(C)nc2C2CCN(C(=O)CCn3nc(C)cc3C)CC2)on1	/	.	/	/	/	/
CCOc1ccc2nc(NC(=O)CSc3nc(C)cc(=O)[nH]3)sc2c1	/	.	/	/	/	.
O=[N+]([O-])c1cc(/C=N\Nc2nc(-c3ccccc3)cs2)ccc1O	.	.	.	.	.	48
CCN1CCN(CC(=O)Nc2cc(C)on2)CC1	.	.	41.6	45.5	.	.
COc1ccc(-c2csc(NC(=O)CSc3nnnn3C)n2)cc1	/	.	/	/	/	.
